From ChEMBL document CHEMBL1123113, “"Reverse" and "symmetrical" analogues of actinomycin D: metabolic activation and in vitro and in vivo tumor growth inhibitory activities” (J Med Chem, 1985)

What was measured:
CCRF-CEM = test: Inhibitory dose required for the inhibition of human lymphoblastic leukemia cells(CCRF-CEM); assay type: functional; settings: read-out: ID50 (the source's name)
Mus musculus [1] = test: Antitumor activity against P388 leukemia cells in terms of percentage increase in life span in mice at an optimal dose of 450 ug/kg administered ip; assay type: functional
Mus musculus [2] = organism: Mus musculus; test: Antitumor activity against B16 melanoma in terms of percentage increase in life span in mice after 65 days; assay type: functional
Mus musculus [3] = test: Antitumor activity against P388 leukemia cells in terms of median survival time of mice at an optimal dose of 450 ug/kg administered ip; assay type: functional
Mus musculus [4] = test: Antitumor activity against B16 melanoma in terms of median survival time of mice at an optimal dose of 300 ug/kg administered ip; assay type: functional
Mus musculus [5] = test: In vivo antitumor activity was determined against B16 melanoma in mice as number of mice survived after administration of 300 ug/Kg dose of compound; Value represented as no of survivors/ treated = 3/9; assay type: functional
Rattus norvegicus [6] = organism: Rattus norvegicus; test: (§1) Compound tested for NADPH oxidation in rat hepatic mycrosomal incubation; assay type: functional
How it was run: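 Phenobarbital-induced rat liver microsomes (300 µg), 37 °C, no epinephrine; NADPH 0.4 mM added to sample cuvette only. A340 followed; % oxidation = (1 − A340/A'340)×100 vs cuvette not activated by microsomes; % stimulation = (drug rate − basal rate)/basal rate ×100. Drugs in 150 mM KCl-50 mM Tris pH 7.4; triplicate analyses, mean ± standard error.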

Rattus norvegicus [7] = organism: Rattus norvegicus; test: (§2) Compound tested for adrenochrome formation in rat hepatic mycrosomal incubation; assay type: functional
How it was run: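 Superoxide read as adrenochrome from epinephrine (in 0.01 N HCl) with phenobarbital-induced rat liver microsomes (300 µg) at 37 °C; NADPH 0.4 mM added to sample cuvette after 1 min. Rate at 480 nm (ε 4.02 mM-1 cm-1); drug ≤100 µM in 150 mM KCl-50 mM Tris pH 7.4; % stimulation over basal rate; triplicate, mean ± standard error.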

Mus musculus [8] = test: In vivo antitumor activity was determined against P388 leukemia mice as number of mice survived after administration of 450 ug/Kg dose of compound; Value represented as no of survivors/ treated = 3/8; assay type: functional
Mus musculus [9] = test: Antitumor activity against B16 melanoma in terms of percentage increase in life span in mice at an optimal dose of 900 ug/kg administered ip; assay type: functional
Mus musculus [10] = test: Antitumor activity against P388 leukemia cells in terms of percentage increase in life span in mice at an optimal dose of 1000 ug/kg administered ip; assay type: functional
Mus musculus [11] = organism: Mus musculus; test: Dose providing an increase in the life span of 45% over control in P388 tumor bearing mice; assay type: functional; settings: read-out: MED
How it was run: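 MED is the ip dose in mg/kg, given on days 1, 5 and 9 starting 1 day after implantation, that gives a 45% increase in life span over control in P388-bearing mice. It was derived from plotted log-dose response data.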

Mus musculus [12] = test: Antitumor activity against B16 melanoma in terms of median survival time of mice at an optimal dose of 900 ug/kg administered ip; assay type: functional
Mus musculus [13] = test: Antitumor activity against P388 leukemia cells in terms of median survival time of mice at an optimal dose of 1000 ug/kg administered ip; assay type: functional
Mus musculus [14] = test: In vivo antitumor activity was determined against P388 leukemia mice as number of mice survived after administration of 1000 ug/Kg dose of compound; Value represented as no of survivors/ treated = 2/8; assay type: functional
Mus musculus [15] = test: In vivo antitumor activity was determined against P388 (adriamycin sensitive tumors) as number of mice survived after administration of 0.3-1.8 mg/kg, ip dose of compound; Value represented as no of survivors/ treated = 4/8; assay type: functional
Mus musculus [16] = test: In vivo antitumor activity was determined against B16 melanoma mice as number of mice survived after administration of 900 ug/Kg dose of compound; Value represented as no of survivors/ treated = 2/9
Mus musculus [17] = test: Antitumor activity against P388 leukemia cells in terms of percentage increase in life span in mice at an optimal dose of 600 ug/kg administered ip; assay type: functional
Mus musculus [18] = test: Antitumor activity against B16 melanoma in terms of percentage increase in life span in mice at an optimal dose of 300 ug/kg administered ip; assay type: functional
Mus musculus [19] = test: Antitumor activity against P388 leukemia cells in terms of median survival time of mice at an optimal dose of 600 ug/kg administered ip; assay type: functional
Mus musculus [20] = test: In vivo antitumor activity was determined against P388 leukemia mice as number of mice survived after administration of 600 ug/Kg dose of compound; Value represented as no of survivors/ treated = 4/8; assay type: functional
Mus musculus [21] = test: In vivo antitumor activity was determined against B16 melanoma mice as number of mice survived after administration of 300 ug/Kg dose of compound; Value represented as no of survivors/ treated = 4/9; assay type: functional
Rattus norvegicus [22] = organism: Rattus norvegicus; test: as §1; assay type: functional; remark: listed apart in the source
How it was run: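 Phenobarbital-induced male Sprague-Dawley rat liver microsomes were placed in both cuvettes, without epinephrine. NADPH 0.4 mM was added to the sample side only, and absorbance was read at 340 nm. Percent stimulation = (drug rate − basal)/basal × 100. Values are the average ± standard errors of triplicates.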

Rattus norvegicus [23] = organism: Rattus norvegicus; test: as §2; assay type: functional; remark: listed apart in the source
How it was run: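 Adrenochrome assay for superoxide: epinephrine in 0.01 N HCl plus 300 µg of phenobarbital-induced rat liver microsomes at 37 °C. NADPH 0.4 mM was added to the sample side 1 min later, and the rate was read at 480 nm (ε 4.02 mM−1 cm−1). Drugs were at ≤100 µM, made in 150 mM KCl–50 mM Tris, pH 7.4. Percent stimulation is over basal rate, in triplicate.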

Mus musculus [24] = test: Antitumor activity against P388 leukemia cells in terms of percentage increase in life span in mice at an optimal dose of 375 ug/kg administered ip; assay type: functional
Mus musculus [25] = test: In vivo antitumor activity was determined against P388 leukemia mice as number of mice survived after administration of 375 ug/Kg dose of compound; Value represented as no of survivors/ treated = 4/8; assay type: functional
Mus musculus [26] = test: Antitumor activity against P388 leukemia cells in terms of median survival time of mice at an optimal dose of 375 ug/kg administered ip; assay type: functional
Mus musculus [27] = test: In vivo antitumor activity was determined against B16 melanoma in mice as number of mice survived after administration of 300 ug/Kg dose of compound; Value represented as no of survivors/ treated = 5/9; assay type: functional
P388 [28] = test: Inhibition of RNA synthesis was measured as the concentration required to cause 50% reduction (in 1h) in 2-[14C]uridine incorporation into acid precipitable material using P388 cells; assay type: functional, cell-based; settings: Mus musculus, P388, 1 h
P388 [29] = test: Inhibition of DNA synthesis was measured as the concentration required to cause 50% reduction (in 1h) in methyl [3H]thymidine incorporation into acid precipitable material using P388 cells; assay type: functional, cell-based; settings: Mus musculus

Cc1nc2c(C(=O)N[C@@H]3C(=O)N[C@H](C(C)C)C(=O)N4CCC[C@H]4C(=O)N(C)CC(=O)N(C)[C@@H](C(C)C)C(=O)O[C@@H]3C)c3nc4c(C(=O)N[C@@H]5C(=O)N[C@H](C(C)C)C(=O)N6CCC[C@H]6C(=O)N(C)CC(=O)N(C)[C@@H](C(C)C)C(=O)O[C@@H]5C)c(N)c(=O)c(C)c-4oc3c(C)c2o1 [listing 1 of 2 here] was tested, and the IC50 (CCRF-CEM) was 110 nM, the ILS at 0.45 mg/kg (Mus musculus [1]) was 277% and the ILS (Mus musculus [2]) was 90%. It also gave an MST (Mus musculus [3]) of 42.5 days, an MST (Mus musculus [4]) of 55 days and a Survivors (Mus musculus [5]) of 3. For the same compound, the NADPH oxidation (Rattus norvegicus [6]) was 21.3 nM min-1 (mg of protein)-1, the adrenochrome formation (Rattus norvegicus [7]) was 6.04 nM min-1 (mg of protein)-1 and the Survivors (Mus musculus [8]) was 3.
With Cc1c2oc3c(C)c4oc(-c5ccccc5)nc4c(C(=O)N[C@@H]4C(=O)N[C@H](C(C)C)C(=O)N5CCC[C@H]5C(=O)N(C)CC(=O)N(C)[C@@H](C(C)C)C(=O)O[C@@H]4C)c3nc-2c(C(=O)N[C@@H]2C(=O)N[C@H](C(C)C)C(=O)N3CCC[C@H]3C(=O)N(C)CC(=O)N(C)[C@@H](C(C)C)C(=O)O[C@@H]2C)cc1=O the IC50 (CCRF-CEM) was 500 nM, the ILS at 0.9 mg/kg (Mus musculus [9]) was 55% and the “ILS (Sur)” value (Mus musculus [10]) was 186%. For the same compound, the minimal effective dose (Mus musculus [11]) was 0.2 mg/kg, the MST (Mus musculus [12]) was 45 days and the MST (Mus musculus [13]) was 31.5 days. It also gave a Survivors (Mus musculus [14]) of 2, a Survivors (Mus musculus [15]) of 4 and a Survivors (Mus musculus [16]) of 2.
Cc1c2oc3c(C)c(O)c(N)c(C(=O)N[C@@H]4C(=O)N[C@H](C(C)C)C(=O)N5CCC[C@H]5C(=O)N(C)CC(=O)N(C)[C@@H](C(C)C)C(=O)O[C@@H]4C)c3nc-2c(C(=O)N[C@@H]2C(=O)N[C@H](C(C)C)C(=O)N3CCC[C@H]3C(=O)N(C)CC(=O)N(C)[C@@H](C(C)C)C(=O)O[C@@H]2C)c(N)c1=O was tested, and the IC50 (CCRF-CEM) was 30 nM, the ILS at 0.6 mg/kg (Mus musculus [17]) was 382% and the ILS at 0.3 mg/kg (Mus musculus [18]) was 96%. The minimal effective dose (Mus musculus [11]) was 0.025 mg/kg, the MST (Mus musculus [19]) was 52 days and the MST (Mus musculus [4]) was 57 days. For the same compound, the Survivors (Mus musculus [20]) was 4, the Survivors (Mus musculus [21]) was 4 and the NADPH oxidation (Rattus norvegicus [22]) was 64.3 nM min-1 (mg of protein)-1. The adrenochrome formation (Rattus norvegicus [23]) was 19.3 nM min-1 (mg of protein)-1.
Cc1c2oc3c(C)c4oc(-c5ccccc5)nc4c(C(=O)N[C@@H]4C(=O)N[C@H](C(C)C)C(=O)N5CCC[C@H]5C(=O)N(C)CC(=O)N(C)[C@@H](C(C)C)C(=O)O[C@@H]4C)c3nc-2c(C(=O)N[C@@H]2C(=O)N[C@H](C(C)C)C(=O)N3CCC[C@H]3C(=O)N(C)CC(=O)N(C)[C@@H](C(C)C)C(=O)O[C@@H]2C)c(N)c1=O was tested, and the IC50 (CCRF-CEM) was 30 nM, the ILS at 0.375 mg/kg (Mus musculus [24]) was 382% and the ILS at 0.3 mg/kg (Mus musculus [18]) was 103%. For the same compound, the minimal effective dose (Mus musculus [11]) was 0.03 mg/kg, the Survivors (Mus musculus [25]) was 4 and the MST (Mus musculus [26]) was 52 days. The MST (Mus musculus [4]) was 59 days and the Survivors (Mus musculus [27]) was 5.
Cc1nc2c(C(=O)N[C@@H]3C(=O)N[C@H](C(C)C)C(=O)N4CCC[C@H]4C(=O)N(C)CC(=O)N(C)[C@@H](C(C)C)C(=O)O[C@@H]3C)c3nc4c(C(=O)N[C@@H]5C(=O)N[C@H](C(C)C)C(=O)N6CCC[C@H]6C(=O)N(C)CC(=O)N(C)[C@@H](C(C)C)C(=O)O[C@@H]5C)c(N)c(=O)c(C)c-4oc3c(C)c2o1 [listing 2 of 2 here] gave an IC50 (P388 [28]) of 90 nM and an IC50 (P388 [29]) of 1010 nM.
